Reference: ChEMBL document CHEMBL2390868, “Design and synthesis of dimethylaminomethyl-substituted curcumin derivatives/analogues: potent antitumor and antioxidant activity, improved stability and aqueous solubility compared with curcumin” (Bioorg Med Chem Lett, 2013)

Assays:
[1] = test system: HCT-116; assay: Ratio of curcumin IC50 to compound IC50 for human HCT116 cells; type: functional
[2] = test system: HepG2; assay: Ratio of curcumin IC50 to compound IC50 for human HepG2 cells; type: functional
[3] = Stability of the compound in phosphate-buffered solution assessed as drug degradation under daylight condition at […] measured within 120 mins by UV-vis absorption spectroscopic analysis in presence of FBS; type: physicochemical; conditions: buffer, 2 h
Outline: (§1)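 Absorbance at 410 nm followed over time in phosphate-buffered solution (pH 7.4) under daylight, without or with 0.1% FBS; stability expressed as A/A0 relative to the 0 min reading.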

[4] = Stability of the compound in phosphate-buffered solution assessed as drug degradation under daylight condition at […] measured within 120 mins by UV-vis absorption spectroscopic analysis in absence of FBS; type: physicochemical; conditions: buffer, 2 h; outline: as §1
[5] = Antioxidant activity assessed as galvinoxyl free radical scavenging activity; type: functional
[6] = Antioxidant activity assessed as galvinoxyl free radical scavenging activity at 1 uM relative to control; type: functional
[7] = Antioxidant activity assessed as galvinoxyl free radical scavenging activity at 2 uM relative to control; type: functional
[8] = Antioxidant activity assessed as galvinoxyl free radical scavenging activity at 10 uM relative to control; type: functional
[9] = Antioxidant activity assessed as galvinoxyl free radical scavenging activity at 20 uM relative to control; type: functional
[10] = Antioxidant activity assessed as galvinoxyl free radical scavenging activity at 100 uM relative to control; type: functional
[11] = test system: Radical scavenging activity; assay: Antioxidant activity assessed as DPPH free radical scavenging activity; type: functional
[12] = test system: Radical scavenging activity; assay: Antioxidant activity assessed as DPPH free radical scavenging activity at 1 uM relative to control; type: functional
[13] = test system: Radical scavenging activity; assay: Antioxidant activity assessed as DPPH free radical scavenging activity at 2 uM relative to control; type: functional
[14] = test system: Radical scavenging activity; assay: Antioxidant activity assessed as DPPH free radical scavenging activity at 10 uM relative to control; type: functional
[15] = test system: Radical scavenging activity; assay: Antioxidant activity assessed as DPPH free radical scavenging activity at 20 uM relative to control; type: functional
[16] = test system: Radical scavenging activity; assay: Antioxidant activity assessed as DPPH free radical scavenging activity at 100 uM relative to control; type: functional
[17] = test system: HepG2; assay: Cell cycle arrest in human HepG2 cells assessed as accumulation at G2/M phase at 30 uM after 12 hrs by propidium iodide staining-based FACS flow cytometric analysis (reference value: 33.98%); type: functional
[18] = test system: HepG2; assay: Cell cycle arrest in human HepG2 cells assessed as accumulation at S phase at 30 uM after 12 hrs by propidium iodide staining-based FACS flow cytometric analysis (reference value: 22.47%); type: functional
[19] = test system: HepG2; assay: Cell cycle arrest in human HepG2 cells assessed as accumulation at G0/G1 phase at 30 uM after 12 hrs by propidium iodide staining-based FACS flow cytometric analysis (reference value: 22.94%); type: functional
[20] = test system: HCT-116; assay: Cytotoxicity against human HCT116 cells assessed as growth inhibition after 72 hrs by MTT assay; type: functional, cell-based; conditions: HCT-116, 72 h
[21] = test system: A549; assay: Cytotoxicity against human A549 cells assessed as growth inhibition after 72 hrs by MTT assay; type: functional, cell-based; conditions: A549, 72 h
[22] = test system: HepG2; assay: Cytotoxicity against human HepG2 cells assessed as growth inhibition after 72 hrs by MTT assay; type: functional, cell-based; conditions: HepG2, 72 h
[23] = test system: SGC-7901; assay: Cytotoxicity against human SGC7901 cells assessed as growth inhibition after 72 hrs by MTT assay; type: functional, cell-based; conditions: SGC-7901, 72 h
[24] = Aqueous solubility of the compound by UV-vis absorption spectroscopic analysis; type: physicochemical

Structure (SMILES) | Stability [3] | Stability [4] | IC50 [5] | IC50 [11] | Activity [6] | Activity [7] | Activity [8] | Activity [9] | Activity [10] | Activity [12] | Activity [13] | Activity [14] | Activity [15] | Activity [16] | IC50 [20] | IC50 [21] | IC50 [22] | IC50 [23] | also measured
COc1cc(/C=C/C(=O)CC(=O)/C=C/c2ccc(O)c(CN(C)C)c2)ccc1O | Unstable | Unstable | 66.6 µM | 18.6 µM | 0% | 3.1% | 16.5% | 37.8% | 51.9% | 1.1% | 5% | 23.4% | 51.7% | 91.2% | 3.7 µM | 20.2 µM | 5.2 µM | 23.5 µM | Ratio IC50 [1]: >10; Ratio IC50 [2]: >10; Activity [17]: 24.97%; Activity [18]: 45.63%; Activity [19]: 29.4%
COc1cc(/C=C2\CCC/C(=C\c3cc(CN(C)C)c(O)c(OC)c3)C2=O)cc(CN(C)C)c1O | Stable | Stable | 16.3 µM | 4.8 µM | 8.3% | 21.1% | 38.9% | 52.9% | 58.9% | 24.7% | 40.1% | 55% | 82.8% | 86.3% | 65.9 µM | 51.8 µM | 24.3 µM | 25.8 µM | –
COc1cc(/C=C2\CC/C(=C\c3cc(CN(C)C)c(O)c(OC)c3)C2=O)cc(CN(C)C)c1O | – | – | 56.3 µM | 1.8 µM | 8.6% | 12.8% | 35.3% | 48% | 58.6% | 38.6% | 47.9% | 50.9% | 82% | 88.6% | 24.4 µM | – | 46.2 µM | – | –
COc1cc(/C=C/C(=O)CC(=O)/C=C/c2ccc(O)c(OC)c2)ccc1O [CURCUMIN] | – | – | > 100 µM | 26.5 µM | 4.6% | 5.8% | 13.7% | 22.2% | 45% | 0.3% | 2.4% | 23.1% | 42% | 87.2% | 41.5 µM | 32.2 µM | 78.7 µM | 29 µM | Activity [17]: 50.2%; Activity [18]: 29.33%; Activity [19]: 20.46%
CN(C)Cc1cc(/C=C/C(=O)/C=C/c2ccc(O)c(CN(C)C)c2)ccc1O.Cl.Cl | – | – | – | – | – | – | – | – | – | – | – | – | – | – | – | – | – | – | solubility [24]: 368 mg/mL
COc1cc(/C=C/C(=O)CC(=O)/C=C/c2ccc(O)c(C[N+](C)(C)C)c2)ccc1O | – | – | – | – | – | – | – | – | – | – | – | – | – | – | – | – | 126 µM | 321 µM | –
CN(C)Cc1cc(/C=C2\CCC/C(=C\c3ccc(O)c(CN(C)C)c3)C2=O)ccc1O.Cl.Cl | – | – | – | – | – | – | – | – | – | – | – | – | – | – | – | – | – | – | solubility [24]: 303 mg/mL

Second part, led by results:

Stability [3] | Stability [4] | IC50 [5] | IC50 [11] | Structure (SMILES) | Activity [6] | Activity [7] | Activity [8] | Activity [9] | Activity [10] | Activity [12] | Activity [13] | Activity [14] | Activity [15] | Activity [16] | IC50 [20] | IC50 [21] | IC50 [22] | IC50 [23] | also measured
– | – | 45 µM | 2.3 µM | CN(C)Cc1cc(/C=C2\CC/C(=C\c3ccc(O)c(CN(C)C)c3)C2=O)ccc1O | 3.8% | 13.3% | 30.6% | 46.8% | 71.8% | 24.8% | 54% | 67.4% | 86.8% | 90.4% | 142 µM | 78.1 µM | 43.6 µM | 57.3 µM | –
– | – | 65.9 µM | 2 µM | CN(C)Cc1cc(/C=C2\CCC/C(=C\c3cc(CN(C)C)c(O)c(CN(C)C)c3)C2=O)ccc1O | 13.4% | 21.3% | 36.5% | 38.7% | 52.3% | 25.9% | 54.5% | 66.6% | 85.7% | 90.3% | 64.7 µM | 35.5 µM | 49.5 µM | 45.3 µM | –
Stable | Stable | – | – | CN(C)Cc1cc(/C=C2\CCC/C(=C\c3ccc(O)c(CN(C)C)c3)C2=O)ccc1O | – | – | – | – | – | – | – | – | – | – | – | – | – | – | –
